Results from ChEMBL document CHEMBL2040794, “Synthesis and structure-activity analysis of new phosphonium salts with potent activity against African trypanosomes” (J Med Chem, 2012).

What was measured:
[1] = test system: Trypanosoma brucei brucei; assay: Antitrypanosomal activity against diminazene-, pentamidine-, and melaminophenyl arsenical-resistant HAPT1-deficient Trypanosoma brucei brucei B48 after 3 days by alamar blue assay; assay type: functional, organism-based
Summary of the method: (§1)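 Bloodstream-form T. b. brucei (wild-type s427; TbAT1-KO, made from s427 by TbAT1 deletion; B48, selected from TbAT1-KO in vitro on pentamidine, lacking functional HAPT1). Cells were exposed to compound for 48 h, then resazurin (Alamar blue) was added for a further 24 h. A single fluorescence reading gave EC50.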

[2] = test system: Trypanosoma brucei brucei; assay: Antitrypanosomal activity against diminazene aceturate-resistant TbAT1 gene-deficient Trypanosoma brucei brucei AT1-KO after 3 days by alamar blue assay; assay type: functional, organism-based; summary of the method: as §1
[3] = Cytotoxicity against human HEK cells after 3 days by alamar blue assay; assay type: cell-based, HEK293
Summary of the method: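 Human embryonic kidney cells tested by resazurin (Alamar blue) assay: 48 h with compound, then 24 h more after dye addition, single reading; EC₅₀ derived.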

[4] = test system: Trypanosoma brucei brucei; assay: Resistance factor, ratio of EC50 for diminazene aceturate-resistant TbAT1 gene-deficient Trypanosoma brucei brucei AT1-KO to EC50 for wild type Trypanosoma brucei brucei Lister 427; assay type: functional
Summary of the method: (§2)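 Resistance factor is the EC50 in the resistant line (TbAT1-KO or B48) divided by the EC50 in wild-type s427. […] Resistant and wild-type EC50s were compared by Student t-test.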

[5] = test system: Trypanosoma brucei brucei; assay: Antitrypanosomal activity against wild type Trypanosoma brucei brucei Lister 427 after 3 days by alamar blue assay; assay type: functional, organism-based; summary of the method: as §1
[6] = test system: Trypanosoma brucei rhodesiense; assay: Antitrypanosomal activity against Trypanosoma brucei rhodesiense STIB900 infected in rat L6 cells after 72 hrs by alamar blue assay; assay type: functional, organism-based
[7] = test system: Trypanosoma brucei brucei; assay: Resistance factor, ratio of EC50 for diminazene-, pentamidine-, and melaminophenyl arsenical-resistant HAPT1-deficient Trypanosoma brucei brucei B48 to EC50 for wild type Trypanosoma brucei brucei Lister 427; assay type: functional; summary of the method: as §2
L6 = assay: Cytotoxicity against rat L6 cells after 72 hrs by alamar blue assay; assay type: cell-based
[8] = Selectivity index, ratio of EC50 for rat L6 cells to EC50 for Trypanosoma brucei rhodesiense STIB900; assay type: toxicity, cell-based; conditions: for selectivity ratio: L6 cells, read-out: Ratio EC50
Summary of the method: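 Ratio of EC₅₀ in L6 cells to EC₅₀ against T. b. rhodesiense STIB900, both from Alamar blue assays.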

[9] = Selectivity index, ratio of EC50 for human HEK cells to EC50 for wild type Trypanosoma brucei brucei Lister 427; assay type: toxicity, cell-based, HEK293; conditions: for selectivity ratio: HEK cells, read-out: Ratio EC50
Summary of the method: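 Ratio of EC₅₀ in HEK cells to EC₅₀ in wild-type T. b. brucei s427, both from resazurin assays.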

[10] = Trypanosoma brucei, AT1-KO, 72 h
[11] = Trypanosoma brucei, Lister 427, 72 h
[12] = Trypanosoma brucei, STIB900, 72 h

Cc1cccc([P+](Cc2ccc(Oc3ccc(C[P+](c4cccc(C)c4)(c4cccc(C)c4)c4cccc(C)c4)cc3)cc2)(c2cccc(C)c2)c2cccc(C)c2)c1.[Br-].[Br-]
EC50 ([1]; Trypanosoma brucei, B48, 72 h): 88 nM
EC50 [2, 10]: 43 nM
EC50 ([3]; Homo sapiens, HEK293, 72 h): 45400 nM
Ratio EC50 [4]: 0.7
EC50 [5, 11]: 57 nM
EC50 [6, 12]: 488 nM
Ratio EC50 [7]: 1.5
EC50 (L6; Rattus norvegicus, L6, 72 h): 942 nM
selectivity ratio [8]: 1.9
selectivity ratio [9]: 792

Cc1ccc([P+](Cc2ccc(Oc3ccc(C[P+](c4ccccc4)(c4ccccc4)c4ccc(C)cc4)cc3)cc2)(c2ccccc2)c2ccccc2)cc1.[Br-].[Br-]
EC50 ([1]; Trypanosoma brucei, B48, 72 h): 64 nM
EC50 [2, 10]: 77 nM
EC50 ([3]; Homo sapiens, HEK293, 72 h): 240000 nM
Ratio EC50 [4]: 0.9
EC50 [5, 11]: 82 nM
EC50 [6, 12]: 142 nM
Ratio EC50 [7]: 0.8
EC50 (L6; Rattus norvegicus, L6, 72 h): 3340 nM
selectivity ratio [8]: 23
selectivity ratio [9]: 2930

Cc1ccc([P+](Cc2ccc(Cc3ccc(C[P+](c4ccc(C)cc4)(c4ccc(C)cc4)c4ccc(C)cc4)cc3)cc2)(c2ccc(C)cc2)c2ccc(C)cc2)cc1.[Br-].[Br-]
EC50 ([1]; Trypanosoma brucei, B48, 72 h): 74 nM
EC50 [2, 10]: 80 nM
EC50 ([3]; Homo sapiens, HEK293, 72 h): 233000 nM
Ratio EC50 [4]: 1
EC50 [5, 11]: 80 nM
EC50 [6, 12]: 99 nM
Ratio EC50 [7]: 0.9
EC50 (L6; Rattus norvegicus, L6, 72 h): 2330 nM
selectivity ratio [8]: 24
selectivity ratio [9]: 2900

[Br-].[Br-].c1ccc2c([P+](Cc3ccc(Cc4ccc(C[P+](c5cccc6ccccc56)(c5cccc6ccccc56)c5cccc6ccccc56)cc4)cc3)(c3cccc4ccccc34)c3cccc4ccccc34)cccc2c1
EC50 ([1]; Trypanosoma brucei, B48, 72 h): 140 nM
EC50 [2, 10]: 170 nM
EC50 ([3]; Homo sapiens, HEK293, 72 h): 163000 nM
Ratio EC50 [4]: 1.3
EC50 [5, 11]: 140 nM
EC50 [6, 12]: 299 nM
Ratio EC50 [7]: 1
EC50 (L6; Rattus norvegicus, L6, 72 h): 3430 nM
selectivity ratio [8]: 12
selectivity ratio [9]: 1210

Cc1ccc([P+](Cc2ccc(Oc3ccccc3)cc2)(c2ccc(C)cc2)c2ccc(C)cc2)cc1.[Br-]
EC50 ([1]; Trypanosoma brucei, B48, 72 h): 10 nM
EC50 [2, 10]: 13 nM
EC50 ([3]; Homo sapiens, HEK293, 72 h): 17600 nM
Ratio EC50 [4]: 0.8
EC50 [5, 11]: 15 nM
EC50 [6, 12]: 2 nM
Ratio EC50 [7]: 0.7
EC50 (L6; Rattus norvegicus, L6, 72 h): 263 nM
selectivity ratio [8]: 131
selectivity ratio [9]: 1140

C[P+](C)(Cc1ccc(CCCc2ccc(C[P+](C)(C)c3ccccc3)cc2)cc1)c1ccccc1.[Br-].[Br-]
EC50 ([1]; Trypanosoma brucei, B48, 72 h): 1090 nM
EC50 [2, 10]: 1370 nM
EC50 ([3]; Homo sapiens, HEK293, 72 h): > 300000 nM
Ratio EC50 [4]: 1.1
EC50 [5, 11]: 1270 nM
EC50 [6, 12]: 1220 nM
Ratio EC50 [7]: 0.9
EC50 (L6; Rattus norvegicus, L6, 72 h): 59500 nM
selectivity ratio [8]: 49
selectivity ratio [9]: > 230

O=C(c1ccc(C[P+](c2ccccc2)(c2ccccc2)c2ccccn2)cc1)c1ccc(C[P+](c2ccccc2)(c2ccccc2)c2ccccn2)cc1.[Br-].[Br-]
EC50 ([1]; Trypanosoma brucei, B48, 72 h): 1330 nM
EC50 [2, 10]: 1430 nM
EC50 ([3]; Homo sapiens, HEK293, 72 h): > 300000 nM
Ratio EC50 [4]: 2
EC50 [5, 11]: 700 nM
EC50 [6, 12]: 607 nM
Ratio EC50 [7]: 1.9
EC50 (L6; Rattus norvegicus, L6, 72 h): 14600 nM
selectivity ratio [8]: 24
selectivity ratio [9]: > 400

CCC[P+](Cc1ccc(Oc2ccc(C[P+](CCC)(c3ccccc3)c3ccccc3)cc2)cc1)(c1ccccc1)c1ccccc1.[Br-].[Br-]
EC50 ([1]; Trypanosoma brucei, B48, 72 h): 300 nM
EC50 [2, 10]: 280 nM
EC50 ([3]; Homo sapiens, HEK293, 72 h): 233000 nM
Ratio EC50 [4]: 1.1
EC50 [5, 11]: 250 nM
EC50 [6, 12]: 567 nM
Ratio EC50 [7]: 1.2
EC50 (L6; Rattus norvegicus, L6, 72 h): 2900 nM
selectivity ratio [8]: 5
selectivity ratio [9]: 914

O=C(c1ccc(C[P+](c2ccccc2)(C2CCCCC2)C2CCCCC2)cc1)c1ccc(C[P+](c2ccccc2)(C2CCCCC2)C2CCCCC2)cc1.[Br-].[Br-]
EC50 ([1]; Trypanosoma brucei, B48, 72 h): 290 nM
EC50 [2, 10]: 260 nM
EC50 ([3]; Homo sapiens, HEK293, 72 h): > 300000 nM
Ratio EC50 [4]: 1.1
EC50 [5, 11]: 240 nM
EC50 [6, 12]: 320 nM
Ratio EC50 [7]: 1.2
EC50 (L6; Rattus norvegicus, L6, 72 h): 22900 nM
selectivity ratio [8]: 72
selectivity ratio [9]: > 1270

CCCC[P+](CCCC)(CCCC)Cc1ccc(C(=O)c2ccc(C[P+](CCCC)(CCCC)CCCC)cc2)cc1.[Br-].[Br-]
EC50 ([1]; Trypanosoma brucei, B48, 72 h): 1630 nM
EC50 [2, 10]: 1320 nM
EC50 ([3]; Homo sapiens, HEK293, 72 h): > 300000 nM
Ratio EC50 [4]: 2.7
EC50 [5, 11]: 480 nM
EC50 [6, 12]: 355 nM
Ratio EC50 [7]: 3.4
EC50 (L6; Rattus norvegicus, L6, 72 h): 112000 nM
selectivity ratio [8]: 315
selectivity ratio [9]: > 620

Cc1ccc([P+](Cc2ccc(C(=O)c3ccccc3)cc2)(c2ccc(C)cc2)c2ccc(C)cc2)cc1.[Br-]
EC50 ([1]; Trypanosoma brucei, B48, 72 h): 11 nM
EC50 [2, 10]: 12 nM
EC50 ([3]; Homo sapiens, HEK293, 72 h): 32500 nM
Ratio EC50 [4]: 0.2
EC50 [5, 11]: 64 nM
EC50 [6, 12]: 81 nM
Ratio EC50 [7]: 0.2
EC50 (L6; Rattus norvegicus, L6, 72 h): 1350 nM
selectivity ratio [8]: 16.7
selectivity ratio [9]: 505

CC(C)C[P+](Cc1ccc(Cc2ccc(C[P+](CC(C)C)(CC(C)C)CC(C)C)cc2)cc1)(CC(C)C)CC(C)C.[Br-].[Br-]
EC50 ([1]; Trypanosoma brucei, B48, 72 h): 880 nM
EC50 [2, 10]: 880 nM
EC50 ([3]; Homo sapiens, HEK293, 72 h): > 300000 nM
Ratio EC50 [4]: 1.3
EC50 [5, 11]: 700 nM
EC50 [6, 12]: 326 nM
Ratio EC50 [7]: 1.3
EC50 (L6; Rattus norvegicus, L6, 72 h): 45900 nM
selectivity ratio [8]: 141
selectivity ratio [9]: > 429

CCC[P+](Cc1ccc(Cc2ccc(C[P+](CCC)(c3ccccc3)c3ccccc3)cc2)cc1)(c1ccccc1)c1ccccc1.[Br-].[Br-]
EC50 ([1]; Trypanosoma brucei, B48, 72 h): 430 nM
EC50 [2, 10]: 400 nM
EC50 ([3]; Homo sapiens, HEK293, 72 h): > 300000 nM
Ratio EC50 [4]: 1.1
EC50 [5, 11]: 373 nM
EC50 [6, 12]: 799 nM
Ratio EC50 [7]: 1.1
EC50 (L6; Rattus norvegicus, L6, 72 h): 3270 nM
selectivity ratio [8]: 4.1
selectivity ratio [9]: > 800

O=C(c1ccc(C[P+](c2cccc3ccccc23)(c2cccc3ccccc23)c2cccc3ccccc23)cc1)c1ccc(C[P+](c2cccc3ccccc23)(c2cccc3ccccc23)c2cccc3ccccc23)cc1.[Br-].[Br-]
EC50 ([1]; Trypanosoma brucei, B48, 72 h): 180 nM
EC50 [2, 10]: 339 nM
EC50 ([3]; Homo sapiens, HEK293, 72 h): 92000 nM
Ratio EC50 [4]: 1.8
EC50 [5, 11]: 180 nM
EC50 [6, 12]: 400 nM
Ratio EC50 [7]: 1
EC50 (L6; Rattus norvegicus, L6, 72 h): 4900 nM
selectivity ratio [8]: 12
selectivity ratio [9]: 502

Cc1ccc([P+](Cc2ccc(C(=O)c3ccc(C[P+](c4ccc(C)cc4)(c4ccc(C)cc4)c4ccc(C)cc4)cc3)cc2)(c2ccc(C)cc2)c2ccc(C)cc2)cc1.[Cl-].[Cl-]
EC50 [1]: 73 nM
EC50 [2]: 65 nM
EC50 ([3]; hek293): 24000 nM
Ratio EC50 [4]: 0.7
EC50 [5]: 94 nM
EC50 [6]: 84 nM
Ratio EC50 [7]: 0.8
EC50 (L6; l6): 1220 nM
Ratio EC50 ([8]; l6): 14.5
Ratio EC50 ([9]; hek293): 254
